Compounds with a hit are over-represented: about 3.7% of the library has one in this group of screens.
GPR7 antag = antagonists of human GPR7 (neuropeptides B/W receptor 1). P48145. inhibition, % at 4.4 µM. 290,000 tested, 1.1% active. AID 1861. GPR7-expressing cells, fluorescence antagonist assay; in the data active = inhibition above about 16%, passing the limit was not always enough;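 note: cells stimulated with the agonist NPW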
Target sequence (P48145 whole entry, looked up): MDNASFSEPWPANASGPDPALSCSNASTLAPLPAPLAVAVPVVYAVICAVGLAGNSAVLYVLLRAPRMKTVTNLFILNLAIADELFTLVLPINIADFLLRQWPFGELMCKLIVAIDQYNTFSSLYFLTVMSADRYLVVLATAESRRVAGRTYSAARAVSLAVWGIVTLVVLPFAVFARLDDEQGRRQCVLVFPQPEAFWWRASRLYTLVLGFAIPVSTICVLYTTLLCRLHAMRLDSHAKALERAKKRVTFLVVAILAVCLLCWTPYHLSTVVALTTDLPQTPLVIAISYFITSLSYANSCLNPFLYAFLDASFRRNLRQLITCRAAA
CHO parental Ca = counter-screen: ATP calcium response change in parental CHO cells; parental CHO-K1, ATP-induced calcium, Fluo-8 fluorescence; inhibition, % at 5.6 µM; 330,000 tested, 0.63% active;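 active = inhibition above that plate's mean sample inhibition plus 3 SD, cut at about 26% in these data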
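Material: Parental CHO cells | Reagent: ATP | Compound dosing: Single nominal dose of 5.6 µM per compound | Detection: Intracellular calcium via Fluo-8 no-wash fluorescent dye | Read-out: % inhibition of ATP-induced calcium mobilization | Benchmarks: Low control ATP plus DMSO, high control DMSO only | Replicates: Singlicate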
OX1R antag-1 = OX1R (human) antagonism; O43613; OX1R-expressing cells, FRET antagonist read-out; inhibition, % at 6.6 µM; 330,000 tested, 1.8% active; in the data active = inhibition mostly above about 38%, no sharp cut-off; inactive = mostly below about 40%
EP2 mod = modulators of human EP2 prostaglandin E2 receptor; P43116; 260,000 tested, 0.83% active; induction, % at 25 µM; EP2-expressing cells, cAMP HTRF FRET, PGE2 co-stimulation;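 active = compounds whose cAMP rise, as percent of the full-agonist control response, exceeds 60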;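 note: rat C6 glioma line stably carrying human EP2 under a CMV promoter; the protocol text gives 20 µM as final concentration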
Target sequence (P43116 whole entry, looked up): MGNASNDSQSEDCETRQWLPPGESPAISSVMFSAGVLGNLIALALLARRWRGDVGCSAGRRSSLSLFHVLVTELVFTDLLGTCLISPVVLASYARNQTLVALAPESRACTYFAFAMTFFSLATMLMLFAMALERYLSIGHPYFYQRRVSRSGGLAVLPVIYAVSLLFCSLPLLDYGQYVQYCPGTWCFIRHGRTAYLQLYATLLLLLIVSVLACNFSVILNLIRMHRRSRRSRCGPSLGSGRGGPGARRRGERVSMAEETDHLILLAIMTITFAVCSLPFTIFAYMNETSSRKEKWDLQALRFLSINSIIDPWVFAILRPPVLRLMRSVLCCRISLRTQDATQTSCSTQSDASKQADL
OX1R antag-2 = antagonists of human orexin 1 receptor; O43613; inhibition, % at 5 µM; CHO/OX1R cells, Fluo-8 calcium fluorescence, orexin A; 330,000 tested, 0.43% active;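 active = inhibition above its plate's threshold, mean inhibition of all tested compounds on the plate plus 3 SD, cut at about 37% in these data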
EP2 antag = EP2 receptor (human) inhibition | P43116 | C6 glioma cells expressing human EP2, cAMP TR-FRET; cells stimulated with saturating PGE2 | inhibition, % at 25 µM | 260,000 tested, 0.52% active;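 active = percent inhibition above 40 after rounding to a whole number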;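 note: rat C6 glioma host cells with rolipram phosphodiesterase inhibitor present; the protocol text gives 20 µM as final concentration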
OX1R Ca confirm = confirmation of human orexin 1 receptor antagonists; shares compounds with OX1R antag-2; CHO/OX1R cells, orexin A calcium Fluo-8 fluorescence; inhibition, % at 5 µM; 1,100 tested, 38% active; AID 492963; in the data active = inhibition above about 29%
CHO Ca counter = signal in parental CHO cells, OX1R antagonist counter-screen; shares compounds with OX1R antag-2; inhibition, % at 5.6 µM; 1,100 tested, 9.3% active; parental CHO-K1, ATP-induced calcium, Fluo-8 fluorescence; AID 492965;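 active = inhibition above a per-plate limit, the mean inhibition of that plate's test compounds plus 3 SD, cut at about 25% in these data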
OX1R HTRF conf = OX1R (human) antagonism, HTRF confirmed; 1,800 tested, 49% active; shares compounds with OX1R antag-1; AID 492964; inhibition, % at 6.6 µM; OX1R-expressing cells, HTRF antagonist assay; in the data active = inhibition above about 55%;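 note: CHO cells expressing OX1R stimulated with orexin A at about EC80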
CHO-K1 HTRF = signal in parental CHO-K1 cells, OX1R antagonist counter-screen; HTRF counterscreen; 1,800 tested, 48% active; inhibition, % at 6.6 µM; AID 493232; shares compounds with OX1R antag-1; in the data active = inhibition above about 17%
Large screens that a line does not name were inactive (follow-up assays come after a bar, where shown).

CN(c1ccccc1)S(=O)(=O)c1cccc(NC(=O)Cc2n[nH]c(=O)c3ccccc23)c1	none (no result: GPR7 antag, EP2 mod, EP2 antag) | OX1R Ca confirm inactive | CHO Ca counter inactive
CCN(c1ccccc1)S(=O)(=O)c1ccc(Cl)c(NC(=O)CNC(C)c2ccccc2)c1 (stereo unspecified)	OX1R antag-1 28, OX1R antag-2 50 (no result: GPR7 antag, EP2 mod, EP2 antag) | OX1R Ca confirm inactive | CHO Ca counter 37 | OX1R HTRF conf inactive | CHO-K1 HTRF inactive
O=[N+]([O-])c1ccc(O)c(/C=N/Nc2ccccc2Cl)c1	OX1R antag-1 81 | OX1R Ca confirm 37 | CHO Ca counter inactive | OX1R HTRF conf 84 | CHO-K1 HTRF inactive
CC1Cc2ccccc2N1S(=O)(=O)c1cccc(C(=O)c2nccn2C)c1 (stereo unspecified)	OX1R antag-1 40, OX1R antag-2 56 | OX1R Ca confirm inactive | CHO Ca counter inactive | OX1R HTRF conf inactive | CHO-K1 HTRF inactive
CCn1nc(C(=O)Nc2cccc3ccccc23)c(Cl)c1Cl	none | OX1R Ca confirm inactive | CHO Ca counter inactive
Cc1cccc(OCC(=O)Nc2ccccc2C(F)(F)F)c1	none
CCOC(=O)C1=C(COC(=O)c2ccc3ccccc3c2O)NC(=O)NC1C (stereo unspecified)	OX1R antag-1 104, OX1R antag-2 101 (no result: GPR7 antag, EP2 mod, EP2 antag) | OX1R Ca confirm 100 | CHO Ca counter inactive | OX1R HTRF conf 91 | CHO-K1 HTRF inactive
Cc1ccc(C(=O)Nc2ccc(CN3CCCCC3)cc2)c(C)c1	none
CCOC(=O)C1=C(C)N(C[C@@H]2CC[C@@H](Cc3ccc(-c4ccccc4)cc3)O2)C(=O)NC1C1CC1 (stereo partly specified)	OX1R antag-1 34, OX1R antag-2 51 (no result: GPR7 antag, EP2 mod, EP2 antag) | OX1R Ca confirm inactive | CHO Ca counter inactive | OX1R HTRF conf inactive | CHO-K1 HTRF inactive
O=C(CSc1nc2ncccc2[nH]1)Nc1ccccc1-c1ccccc1	OX1R antag-1 72 (no result: EP2 mod, EP2 antag) | OX1R Ca confirm 31 | CHO Ca counter inactive | OX1R HTRF conf 72 | CHO-K1 HTRF inactive
Cc1ccc(-c2nc(CSCC(=O)N3CCN(c4ccccn4)CC3)c(C)o2)cc1	none
C=CCn1c2ccccc2c(=O)c2cc(C#Cc3cc(OC)cc(OC)c3)ccc21	OX1R antag-1 47, OX1R antag-2 69 (no result: GPR7 antag, EP2 mod, EP2 antag) | OX1R Ca confirm 45 | CHO Ca counter inactive | OX1R HTRF conf 66 | CHO-K1 HTRF 20
CCOc1ncccc1C(=O)NCC1COc2ccccc2O1 (stereo unspecified)	OX1R antag-1 81 | OX1R Ca confirm inactive | CHO Ca counter inactive | OX1R HTRF conf 69 | CHO-K1 HTRF inactive
O=C(CCc1nc(-c2ccc(Cl)cc2)no1)NC1CCCCC1	none (no result: EP2 mod, EP2 antag)
CCSc1nnc(NC(=O)CSc2nc3c(c(=O)n2-c2ccccc2OC)SCC3)s1	OX1R antag-1 36 | OX1R Ca confirm inactive | CHO Ca counter inactive | OX1R HTRF conf 76 | CHO-K1 HTRF inactive
CCc1ccc(NC(=O)c2ccc(F)c(S(=O)(=O)NCC3COc4ccccc4O3)c2)cc1 (stereo unspecified)	OX1R antag-1 56 | OX1R Ca confirm inactive | CHO Ca counter 30 | OX1R HTRF conf inactive | CHO-K1 HTRF inactive
CCc1sc(C(=O)Nc2ccc3nc(C)sc3c2)cc1C	OX1R antag-1 81, OX1R antag-2 65 (no result: GPR7 antag, EP2 mod, EP2 antag) | OX1R Ca confirm 53 | CHO Ca counter inactive | OX1R HTRF conf 90 | CHO-K1 HTRF inactive
COC(=O)c1ccc(C(=O)NC2CCCc3c2cnn3-c2ccccc2F)nc1 (stereo unspecified)	none (no result: EP2 mod, EP2 antag)
COC(=O)c1ccccc1NC(=O)CSc1nc(O)cc(=O)n1C1CCCC1	OX1R antag-1 78 | OX1R Ca confirm 50 | CHO Ca counter inactive | OX1R HTRF conf 88 | CHO-K1 HTRF inactive
CCN(CC)c1ccc(/C=N/NC(=O)c2ccco2)c(O)c1	OX1R antag-1 68, OX1R antag-2 36 | OX1R Ca confirm 73 | CHO Ca counter inactive | OX1R HTRF conf 88 | CHO-K1 HTRF inactive
Cc1ccc(C)c(OCC(=O)N/N=C/c2c(C)nn(-c3ccccc3)c2Cl)c1	none (no result: EP2 antag) | OX1R Ca confirm inactive | CHO Ca counter inactive
COc1ccc(S(=O)(=O)N(CC(=O)O)Cc2ccccc2)cc1OC	none
CCCc1cc(=O)oc2cc(C)cc(O)c12	none
NC1=NC(=O)CC(C(=O)Nc2ccc3ccccc3c2)S1 (stereo unspecified)	none (no result: GPR7 antag, CHO parental Ca, OX1R antag-1, OX1R antag-2)
COc1ccc2sc(-c3ccc(S(C)(=O)=O)cc3)c(C#CCO)c2c1	OX1R antag-1 59, OX1R antag-2 65 (no result: GPR7 antag, EP2 mod, EP2 antag) | OX1R Ca confirm inactive | CHO Ca counter inactive | OX1R HTRF conf 60 | CHO-K1 HTRF inactive
CC1CCCN(CC(=O)N2c3ccccc3Sc3ccccc32)C1 (stereo unspecified)	none
CCC(C)c1ccccc1NC(=O)CN(CC)CC(=O)Nc1ccc2c(c1)OCCO2 (stereo unspecified)	none (no result: GPR7 antag, EP2 mod, EP2 antag)
COc1ccc(N2CCN(C(=O)CCC(=O)NNc3nc4ccccc4c4nc(C)nn34)CC2)cc1	none (no result: EP2 mod, EP2 antag)
CCN(c1ccccc1)S(=O)(=O)c1ccc(Cl)c(NC(=O)COC(=O)C2CC2C)c1 (stereo unspecified)	none | OX1R Ca confirm inactive | CHO Ca counter inactive
CCN(c1ccc(OC)cc1)S(=O)(=O)c1cc(-c2cc(C)no2)ccc1OC	none (no result: EP2 mod, EP2 antag)
Nc1cc(-c2cccs2)nn(CC(=O)NC(c2ccccc2)c2ccccc2)c1=O	none (no result: GPR7 antag, CHO parental Ca, OX1R antag-1, OX1R antag-2)
CCOc1nc2c(c(=O)n(C)c(=O)n2C)n1Cc1ccccc1Cl	none
O=C(C1CCN(c2ncnc3c2nc2n3CCCCC2)CC1)N1CCN(c2cccc(Cl)c2)CC1	none (no result: EP2 mod, EP2 antag) | OX1R Ca confirm inactive | CHO Ca counter inactive
COCCCNC(=O)CCC(=O)NNc1nc2ccccc2c2nc(-c3ccccc3)nn12	OX1R antag-1 95 | OX1R Ca confirm 29 | CHO Ca counter inactive | OX1R HTRF conf 82 | CHO-K1 HTRF inactive
Cc1ccccc1NC(=O)C1CCCN1S(=O)(=O)c1ccccc1C(F)(F)F (stereo unspecified)	OX1R antag-1 81, OX1R antag-2 66 (no result: GPR7 antag, EP2 mod, EP2 antag) | OX1R Ca confirm 55 | CHO Ca counter inactive | OX1R HTRF conf 94 | CHO-K1 HTRF inactive
O=C(c1ccc(CSc2nc3ccncc3[nH]2)cc1)N1CCCCCC1	none
COc1cc(/C=C/c2nc(N)nc(-c3ccccc3O)n2)cc(OC)c1OC	none
O=C(CSc1nnc(Cn2nnc3ccccc32)o1)N(Cc1ccc(F)cc1)c1ccccc1	OX1R antag-1 78, OX1R antag-2 79 (no result: EP2 antag) | OX1R Ca confirm 51 | CHO Ca counter 61 | OX1R HTRF conf 70 | CHO-K1 HTRF inactive
Cc1ccccc1NS(=O)(=O)c1ccc(OCC(=O)NCc2ccccn2)cc1	none
CCSc1nnc2c(n1)[nH]c1c(C)cc(C)cc12	none (no result: GPR7 antag, CHO parental Ca, OX1R antag-1, OX1R antag-2)
